ChEMBL document CHEMBL3097996, “Rational design and synthesis of topoisomerase I and II inhibitors based on oleanolic acid moiety for new anti-cancer drugs” (Bioorg Med Chem, 2014)
The source made the active and inactive calls. No cut-off for these calls is given here.

Tests used:
[1] = biological target: DNA topoisomerase 2-alpha (Homo sapiens) (UniProt P11388); assay: Inhibition of topoisomerase 2 (unknown origin)-mediated kinetoplast DNA decatenation assessed as intensity of supercoiled DNA after 30 mins by agarose gel electrophoresis relative to etoposide
In short: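 kDNA with 2 U topoisomerase II, 37 °C for 30 min, then proteinase K for 15 min at 37 °C and a 1% agarose TAE gel at 1 V/cm. Supercoiled-DNA band intensity was measured, and each compound's value was standardized by dividing it by the etoposide value.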

[2] = biological target: T1, DNA topoisomerase 1 (Homo sapiens) (UniProt P11387); assay: Inhibition of topoisomerase 1 (unknown origin)-mediated relaxation of supercoiled plasmid DNA assessed as intensity of supercoiled DNA after 30 mins by agarose gel electrophoresis relative to camptothecin
T1 sequence (whole entry): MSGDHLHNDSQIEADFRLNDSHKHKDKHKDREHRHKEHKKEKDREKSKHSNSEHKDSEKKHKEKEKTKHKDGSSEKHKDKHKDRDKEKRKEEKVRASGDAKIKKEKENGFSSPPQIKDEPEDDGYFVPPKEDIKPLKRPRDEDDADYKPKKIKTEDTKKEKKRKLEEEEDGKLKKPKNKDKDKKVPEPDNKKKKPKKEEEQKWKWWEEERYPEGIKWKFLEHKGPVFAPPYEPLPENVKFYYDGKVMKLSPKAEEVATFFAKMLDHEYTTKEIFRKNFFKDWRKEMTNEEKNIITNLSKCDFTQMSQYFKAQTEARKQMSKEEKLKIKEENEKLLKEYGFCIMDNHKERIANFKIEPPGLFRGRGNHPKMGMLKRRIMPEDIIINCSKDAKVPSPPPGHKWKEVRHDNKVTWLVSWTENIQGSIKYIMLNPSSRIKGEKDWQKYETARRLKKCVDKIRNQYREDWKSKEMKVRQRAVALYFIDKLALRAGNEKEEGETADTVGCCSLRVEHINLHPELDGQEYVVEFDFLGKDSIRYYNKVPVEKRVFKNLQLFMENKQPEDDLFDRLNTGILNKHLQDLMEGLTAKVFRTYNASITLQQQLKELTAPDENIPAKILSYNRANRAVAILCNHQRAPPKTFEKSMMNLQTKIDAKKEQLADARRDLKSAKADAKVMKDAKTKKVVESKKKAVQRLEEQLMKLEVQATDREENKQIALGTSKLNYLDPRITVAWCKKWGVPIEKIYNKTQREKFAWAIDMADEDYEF
In short: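 Topo I (2 U) relaxation of 250 ng supercoiled plasmid at pH 7.9 in Tris/NaCl/EDTA/BSA/spermidine/glycerol buffer, 37 °C for 30 min, with matched DMSO. Stopped with SDS, proteinase K digestion, 1% agarose TAE gel, ethidium stain. Supercoiled-band intensity of each compound is divided by that of the camptothecin control.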

[3] = biological target: DNA topoisomerase 2-alpha (Homo sapiens) (UniProt P11388); assay: Inhibition of topoisomerase 2 (unknown origin)-mediated kinetoplast DNA decatenation at 100 uM after 30 mins by agarose gel electrophoresis
[4] = biological target: DNA topoisomerase 2-alpha (Homo sapiens) (UniProt P11388); assay: Inhibition of topoisomerase 2 (unknown origin)-mediated kinetoplast DNA decatenation assessed as concentration of the compound exhibiting activity of 100 uM etoposide after 30 mins by agarose gel electrophoresis
[5] = biological target: T1, DNA topoisomerase 1 (Homo sapiens); assay: Inhibition of topoisomerase 1 (unknown origin)-mediated relaxation of supercoiled plasmid DNA assessed as concentration of the compound exhibiting activity of 100 uM camptothecin after 30 mins by agarose gel electrophoresis
[6] = biological target: T1, DNA topoisomerase 1 (Homo sapiens); assay: Inhibition of topoisomerase 1 (unknown origin)-mediated relaxation of supercoiled plasmid DNA at 100 uM after 30 mins by agarose gel electrophoresis

Chain of DNA topoisomerase 2-alpha (Homo sapiens) (P11388 whole entry): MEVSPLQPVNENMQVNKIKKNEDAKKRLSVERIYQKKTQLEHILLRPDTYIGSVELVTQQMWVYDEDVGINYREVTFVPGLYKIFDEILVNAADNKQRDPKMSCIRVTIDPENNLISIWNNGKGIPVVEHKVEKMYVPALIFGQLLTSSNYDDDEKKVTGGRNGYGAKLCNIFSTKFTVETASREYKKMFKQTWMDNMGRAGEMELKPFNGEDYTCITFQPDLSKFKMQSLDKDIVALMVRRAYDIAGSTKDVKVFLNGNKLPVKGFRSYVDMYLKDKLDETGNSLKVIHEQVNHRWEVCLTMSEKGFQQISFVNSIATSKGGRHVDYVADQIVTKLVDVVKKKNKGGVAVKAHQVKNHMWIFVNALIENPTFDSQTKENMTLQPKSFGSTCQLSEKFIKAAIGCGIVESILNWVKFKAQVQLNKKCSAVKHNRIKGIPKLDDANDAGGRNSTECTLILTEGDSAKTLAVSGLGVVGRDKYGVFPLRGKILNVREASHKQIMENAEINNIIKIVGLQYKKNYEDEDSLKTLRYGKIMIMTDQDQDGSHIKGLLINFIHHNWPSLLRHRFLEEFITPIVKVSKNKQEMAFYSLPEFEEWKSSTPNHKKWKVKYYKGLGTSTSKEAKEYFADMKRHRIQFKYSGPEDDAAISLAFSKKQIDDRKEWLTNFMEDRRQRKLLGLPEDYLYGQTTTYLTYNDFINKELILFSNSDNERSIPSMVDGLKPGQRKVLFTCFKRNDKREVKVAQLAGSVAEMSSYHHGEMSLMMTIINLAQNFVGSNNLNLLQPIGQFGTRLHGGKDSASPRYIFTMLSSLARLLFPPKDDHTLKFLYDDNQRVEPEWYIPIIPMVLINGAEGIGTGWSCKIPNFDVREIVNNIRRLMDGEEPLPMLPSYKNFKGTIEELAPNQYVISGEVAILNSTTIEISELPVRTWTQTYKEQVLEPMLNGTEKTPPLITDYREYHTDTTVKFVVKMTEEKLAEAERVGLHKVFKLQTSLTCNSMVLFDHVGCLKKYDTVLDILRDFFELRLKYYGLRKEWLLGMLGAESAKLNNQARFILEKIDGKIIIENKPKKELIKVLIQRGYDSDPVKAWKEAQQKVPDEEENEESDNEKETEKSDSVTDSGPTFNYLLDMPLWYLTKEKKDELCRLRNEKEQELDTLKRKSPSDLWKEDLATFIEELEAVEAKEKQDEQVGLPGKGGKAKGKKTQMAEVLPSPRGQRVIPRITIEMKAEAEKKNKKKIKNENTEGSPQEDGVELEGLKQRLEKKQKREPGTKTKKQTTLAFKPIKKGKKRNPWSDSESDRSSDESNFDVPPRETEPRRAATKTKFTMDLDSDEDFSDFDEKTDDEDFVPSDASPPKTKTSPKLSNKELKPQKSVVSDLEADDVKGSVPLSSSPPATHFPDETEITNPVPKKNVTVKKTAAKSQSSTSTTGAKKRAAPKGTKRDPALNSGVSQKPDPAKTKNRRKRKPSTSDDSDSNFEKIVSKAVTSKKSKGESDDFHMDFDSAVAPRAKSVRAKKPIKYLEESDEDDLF

Row | SMILES | fold change (FC) [1] | fold change (FC) [2] | inhibition [3] | Activity [4] | Activity [5] | inhibition [6]
1 | CC1(C)CC[C@]2(C(=O)O)CC[C@]3(C)C(=CC[C@@H]4[C@@]5(C)CC[C@H](OC(=O)Nc6cccc7ccccc67)C(C)(C)[C@@H]5CC[C@]43C)[C@@H]2C1 | 1.03 | 0.4 | Active | – | – | –
2 | CC1(C)CC[C@]2(C(=O)O)CC[C@]3(C)C(=CC[C@@H]4[C@@]5(C)CC[C@H](OC(=O)Nc6ccc(-c7ccccc7)cc6)C(C)(C)[C@@H]5CC[C@]43C)[C@@H]2C1 | 1.21 | 0.79 | – | 46.5 µM | – | –
3 | CC1(C)CC[C@]2(C(=O)O)CC[C@]3(C)C(=CC[C@@H]4[C@@]5(C)CC[C@H](OC(=O)NCc6ccccc6)C(C)(C)[C@@H]5CC[C@]43C)[C@@H]2C1 | 1.12 | 1.64 | – | 68 µM | 16.1 µM | –
4 | C=CCNC(=O)O[C@H]1CC[C@]2(C)[C@H]3CC=C4[C@@H]5CC(C)(C)CC[C@]5(C(=O)O)CC[C@@]4(C)[C@]3(C)CC[C@H]2C1(C)C | 1.26 | 1.57 | – | 53 µM | 15.2 µM | –
5 | COc1cc([C@@H]2c3cc4c(cc3[C@@H](O[C@@H]3O[C@@H]5CO[C@@H](C)O[C@H]5[C@H](O)[C@H]3O)[C@H]3COC(=O)[C@H]23)OCO4)cc(OC)c1O | – | – | Active | – | – | –
6 | CC1(C)CC[C@]2(C(=O)O)CC[C@]3(C)C(=CC[C@@H]4[C@@]5(C)CC[C@H](O)C(C)(C)[C@@H]5CC[C@]43C)[C@@H]2C1 | 0.74 | 0.84 | – | 276 µM | 265 µM | –
7 | CC1(C)CC[C@]2(C(=O)NCc3ccccc3)CC[C@]3(C)C(=CC[C@@H]4[C@@]5(C)CC[C@H](OC(=O)NCc6ccccc6)C(C)(C)[C@@H]5CC[C@]43C)[C@@H]2C1 | 1.21 | 1.42 | – | 57 µM | 25.4 µM | –
8 | CC1(C)CC[C@]2(C(=O)O)CC[C@]3(C)C(=CC[C@@H]4[C@@]5(C)CC[C@H](OS(=O)(=O)c6ccccc6)C(C)(C)[C@@H]5CC[C@]43C)[C@@H]2C1 | 0.92 | 0.54 | – | – | – | –
9 | CC1(C)CC[C@]2(C(=O)NS(=O)(=O)c3ccccc3)CC[C@]3(C)C(=CC[C@@H]4[C@@]5(C)CC[C@H](OC(=O)NS(=O)(=O)c6ccccc6)C(C)(C)[C@@H]5CC[C@]43C)[C@@H]2C1 | 0.91 | 1.36 | – | – | 23.1 µM | –
10 | CC1(C)CC[C@]2(C(=O)Nc3cccc4ccccc34)CC[C@]3(C)C(=CC[C@@H]4[C@@]5(C)CC[C@H](OC(=O)Nc6cccc7ccccc67)C(C)(C)[C@@H]5CC[C@]43C)[C@@H]2C1 | 1.07 | 1.55 | Active | – | 17.4 µM | –
11 | CC1(C)CC[C@]2(C(=O)NCc3ccccc3)CC[C@]3(C)C(=CC[C@@H]4[C@@]5(C)CC[C@H](O)C(C)(C)[C@@H]5CC[C@]43C)[C@@H]2C1 | 1.07 | 0.98 | Active | – | – | Active
